Results as given in ChEMBL document CHEMBL2429794, “Tuning the antibacterial activity of amphiphilic neamine derivatives and comparison to paromamine homologues” (J Med Chem, 2013).
≈ marks a conversion by molar mass, not a printed value.

Tests used:
Escherichia coli [1] = test: microbe, parasite or virus in culture; details: ATCC 25922, 24 h
Pseudomonas aeruginosa [2] = test: Antibacterial activity against Pseudomonas aeruginosa PA22 (PT629) expressing MexXY after 24 hrs by geometric microdilution method; format: functional
Pseudomonas aeruginosa [3] = test: Antibacterial activity against Pseudomonas aeruginosa ATCC 27853 after 24 hrs by geometric microdilution method; format: functional; details: ATCC 27853, 24 h
Escherichia coli [4] = test: Antibacterial activity against Escherichia coli PAZ505H8101 expressing AAC6'-1B after 24 hrs by geometric microdilution method; format: functional; details: PAZ505H8101, 24 h
Staphylococcus aureus [5] = test: Antibacterial activity against fluoroquinolone-resistant Staphylococcus aureus 1199B expressing NorA efflux pump after 24 hrs by geometric microdilution method; format: functional
Outline: (§1)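 Broth cultures were incubated in plates at 37 °C, and growth was read as absorbance at 650 nm after 1, 4, 7 and 24 h. Ampicillin (16 mg/L) was the positive control and DMSO the negative control. Each MIC (μg/mL) is the average of at least three determinations.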

Staphylococcus aureus [6] = test: Antibacterial activity against Staphylococcus aureus expressing aminoglycoside-[…] after 24 hrs by geometric microdilution method; format: functional
Outline: as §1

Staphylococcus aureus [7] = test: Antibacterial activity against vancomycin-resistant Staphylococcus aureus VRS2 after 24 hrs by geometric microdilution method; format: functional; details: VRS2, 24 h
Outline: as §1

Pseudomonas aeruginosa [8] = test: Antibacterial activity against Pseudomonas aeruginosa F03 expressing AAC6'-2A after 24 hrs by geometric microdilution method; format: functional; details: F03, 24 h
Escherichia coli [9] = test: Antibacterial activity against Escherichia coli L58058.1 expressing ANT2''-1A after 24 hrs by geometric microdilution method; format: functional; details: L58058.1, 24 h
Staphylococcus aureus [10] = test: Antibacterial activity against Staphylococcus aureus expressing aminoglycoside-3'-O-phosphoryltransferase after 24 hrs by geometric microdilution method; format: functional
Outline: as §1

[11] = Ratio of cytotoxicity against murine J774 cells to antibacterial activity against healthcare-acquired methicillin-resistant Staphylococcus aureus ATCC 33592; format: toxicity, cell-based; details: mouse
[12] = Cytotoxicity against murine J774 cells assessed as cell viability at 10 uM after 24 hrs by MTT assay relative to control; format: cell-based; details: mouse, read-out: Activity
Outline: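 Murine J774 macrophages were exposed for 24 h to compounds at 10 μM, then incubated 1 h with 0.2 mg/mL MTT. Viability was read from mitochondrial reduction of MTT to purple formazan, expressed as percent viability, and averaged over three experiments.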

Staphylococcus aureus [13] = test: Antibacterial activity against 14- and 15-membered macrolide-resistant Staphylococcus aureus expressing MsrA efflux pump after 24 hrs by geometric microdilution method; format: functional
Outline: as §1

Staphylococcus aureus [14] = test: Antibacterial activity against healthcare-acquired methicillin-resistant Staphylococcus aureus ATCC 33592 after 24 hrs by geometric microdilution method; format: functional; details: ATCC 33592, 24 h
Outline: as §1

Staphylococcus aureus [15] = test: Antibacterial activity against Staphylococcus aureus expressing aminoglycoside-6'-N-acetyltransferase/2''-O-phosphoryltransferase after 24 hrs by geometric microdilution method; format: functional
Outline: as §1

Staphylococcus aureus [16] = test: microbe, parasite or virus in culture; details: ATCC 25923, 24 h
[17] = Ratio of cytotoxicity against murine J774 cells to antibacterial activity against vancomycin-resistant Staphylococcus aureus VRS2; format: toxicity, cell-based; details: mouse
[18] = Ratio of cytotoxicity against murine J774 cells to antibacterial activity against Pseudomonas aeruginosa PA22 (PT629) expressing MexXY; format: toxicity, cell-based; details: mouse
[19] = Ratio of cytotoxicity against murine J774 cells to antibacterial activity against Pseudomonas aeruginosa F03 expressing AAC6'-2A; format: toxicity, cell-based; details: mouse
[20] = Ratio of cytotoxicity against murine J774 cells to antibacterial activity against Pseudomonas aeruginosa ATCC 27853; format: toxicity, cell-based; details: mouse
Acinetobacter lwoffii [21] = test: Antibacterial activity against Acinetobacter lwoffii ATCC 17925 after 24 hrs by geometric microdilution method; format: functional; details: ATCC 17925, 24 h
Klebsiella pneumoniae = test: Antibacterial activity against Klebsiella pneumoniae ATCC 700603 after 24 hrs by geometric microdilution method; format: functional; details: ATCC 700603, 24 h
Acinetobacter lwoffii [22] = test: Antibacterial activity against Acinetobacter lwoffii AI.88-483 expressing APH3'-6A after 24 hrs by geometric microdilution method; format: functional; details: AI.88-483, 24 h

Row | SMILES | MIC (Escherichia coli [1]) [µg/mL] | MIC (Pseudomonas aeruginosa [2]) [µg/mL] | MIC (Pseudomonas aeruginosa [3]) [µg/mL] | MIC (Escherichia coli [4]) [µg/mL] | MIC (Staphylococcus aureus [5]) [µg/mL] | MIC (Staphylococcus aureus [6]) [µg/mL] | MIC (Staphylococcus aureus [7]) [µg/mL] | MIC (Pseudomonas aeruginosa [8]) [µg/mL] | MIC (Escherichia coli [9]) [µg/mL] | MIC (Staphylococcus aureus [10]) [µg/mL] | viability at 24 h, 10 µM [12] [%] | MIC (Staphylococcus aureus [13]) [µg/mL] | MIC (Staphylococcus aureus [14]) [µg/mL] | MIC (Staphylococcus aureus [15]) [µg/mL] | MIC (Staphylococcus aureus [16]) [µg/mL] | MIC (Acinetobacter lwoffii [21]) [µg/mL] | MIC (Klebsiella pneumoniae) [µg/mL] | MIC (Acinetobacter lwoffii [22]) [µg/mL] | further results
1 | NC[C@H]1O[C@H](O[C@H]2[C@H](O)[C@@H](OCCCc3ccc4ccccc4c3)[C@H](N)C[C@@H]2N)[C@H](N)[C@@H](OCCCc2ccc3ccccc3c2)[C@@H]1O | 16 (≈ 24.3 µM) | 16 (≈ 24.3 µM) | 4 (≈ 6.07 µM) | 8 (≈ 12.1 µM) | 2 (≈ 3.04 µM) | 1 (≈ 1.52 µM) | 1 (≈ 1.52 µM) | 16 (≈ 24.3 µM) | 16 (≈ 24.3 µM) | 1 (≈ 1.52 µM) | 90 | 0.5 (≈ 0.759 µM) | 2 (≈ 3.04 µM) | 2 (≈ 3.04 µM) | 2 (≈ 3.04 µM) | – | – | – | selectivity ratio [11]: 5.5; selectivity ratio [17]: 11
2 | CCCCCCCCCO[C@@H]1[C@@H](N)[C@@H](O[C@H]2[C@H](O)[C@@H](OCCCCCCCCC)[C@H](N)C[C@@H]2N)O[C@H](CN)[C@H]1O | 4 (≈ 6.96 µM) | 4 (≈ 6.96 µM) | 4 (≈ 6.96 µM) | 2 (≈ 3.48 µM) | 8 (≈ 13.9 µM) | 4 (≈ 6.96 µM) | 2 (≈ 3.48 µM) | 4 (≈ 6.96 µM) | 4 (≈ 6.96 µM) | 2 (≈ 3.48 µM) | 75 | 4 (≈ 6.96 µM) | 4 (≈ 6.96 µM) | 4 (≈ 6.96 µM) | 2 (≈ 3.48 µM) | – | – | – | selectivity ratio [18]: 2.5; selectivity ratio [19]: 2.5; selectivity ratio [20]: 2.5; selectivity ratio [17]: > 5
3 | NC[C@H]1O[C@H](O[C@H]2[C@H](O)[C@@H](O)[C@H](N)C[C@@H]2N)[C@H](N)[C@@H](O)[C@@H]1O [NEAMINE] | 32 (≈ 99.3 µM) | > 128 | > 128 | > 128 | 32 (≈ 99.3 µM) | > 128 | ≥ 128 | > 128 | 32 (≈ 99.3 µM) | > 128 | – | 16 (≈ 49.6 µM) | > 128 | 16 (≈ 49.6 µM) | 32 (≈ 99.3 µM) | 2 (≈ 6.2 µM) | 32 (≈ 99.3 µM) | > 128 | –
4 | NC[C@H]1O[C@H](O[C@H]2[C@H](O)[C@@H](OCCCCc3ccc4ccccc4c3)[C@H](N)C[C@@H]2N)[C@H](N)[C@@H](OCCCCc2ccc3ccccc3c2)[C@@H]1O | 8 (≈ 11.6 µM) | 8 (≈ 11.6 µM) | 4 (≈ 5.82 µM) | 4 (≈ 5.82 µM) | 2 (≈ 2.91 µM) | 1 (≈ 1.46 µM) | 2 (≈ 2.91 µM) | 8 (≈ 11.6 µM) | 8 (≈ 11.6 µM) | 1 (≈ 1.46 µM) | 80 | 0.25 (≈ 0.364 µM) | 2 (≈ 2.91 µM) | 2 (≈ 2.91 µM) | 2 (≈ 2.91 µM) | 4 (≈ 5.82 µM) | 32 (≈ 46.6 µM) | 64 (≈ 93.2 µM) | selectivity ratio [17]: > 5
5 | N[C@H]1[C@@H](O[C@H]2[C@H](O)[C@@H](OCc3ccc4ccccc4c3)[C@H](N)C[C@@H]2N)O[C@H](CO)[C@@H](OCc2ccc3ccccc3c2)[C@@H]1OCc1ccc2ccccc2c1 | 64 (≈ 86 µM) | 32 (≈ 43 µM) | 32 (≈ 43 µM) | 16 (≈ 21.5 µM) | 16 (≈ 21.5 µM) | 8 (≈ 10.8 µM) | 128 (≈ 172 µM) | 32 (≈ 43 µM) | 32 (≈ 43 µM) | 4 (≈ 5.38 µM) | – | 32 (≈ 43 µM) | 64 (≈ 86 µM) | 16 (≈ 21.5 µM) | 2 (≈ 2.69 µM) | 1 (≈ 1.34 µM) | 32 (≈ 43 µM) | > 128 | –
6 | CCCCCCO[C@@H]1[C@@H](N)[C@@H](O[C@H]2[C@H](O)[C@@H](OCCCCCC)[C@H](N)C[C@@H]2N)O[C@H](CN)[C@H]1OCCCCCC | 4 (≈ 6.96 µM) | 8 (≈ 13.9 µM) | 8 (≈ 13.9 µM) | 4 (≈ 6.96 µM) | 4 (≈ 6.96 µM) | 8 (≈ 13.9 µM) | 4 (≈ 6.96 µM) | 8 (≈ 13.9 µM) | 4 (≈ 6.96 µM) | 4 (≈ 6.96 µM) | 40 | 8 (≈ 13.9 µM) | 4 (≈ 6.96 µM) | 8 (≈ 13.9 µM) | 4 (≈ 6.96 µM) | 4 (≈ 6.96 µM) | 8 (≈ 13.9 µM) | 64 (≈ 111 µM) | –
7 | N[C@H]1[C@@H](O[C@H]2[C@H](O)[C@@H](OCc3ccc4ccccc4c3)[C@H](N)C[C@@H]2N)O[C@H](CO)[C@@H](O)[C@@H]1OCc1ccc2ccccc2c1 | 128 (≈ 212 µM) | 128 (≈ 212 µM) | 128 (≈ 212 µM) | 64 (≈ 106 µM) | 32 (≈ 53 µM) | 16 (≈ 26.5 µM) | 16 (≈ 26.5 µM) | 64 (≈ 106 µM) | 64 (≈ 106 µM) | 16 (≈ 26.5 µM) | – | 32 (≈ 53 µM) | 16 (≈ 26.5 µM) | 32 (≈ 53 µM) | 8 (≈ 13.3 µM) | 64 (≈ 106 µM) | > 128 | > 128 | –
8 | NC[C@@H]1O[C@H](O[C@H]2[C@@H](O)[C@H](O[C@@H]3[C@@H](O)[C@H](N)C[C@H](N)[C@H]3O[C@H]3O[C@H](CN)[C@@H](O)[C@H](O)[C@H]3N)O[C@@H]2CO)[C@H](N)[C@@H](O)[C@@H]1O [FRAMYCETIN] | 2 (≈ 3.25 µM) | 32 (≈ 52.1 µM) | 64 (≈ 104 µM) | 4 (≈ 6.51 µM) | 1 (≈ 1.63 µM) | 32 (≈ 52.1 µM) | 128 (≈ 208 µM) | 128 (≈ 208 µM) | 1 (≈ 1.63 µM) | > 128 | – | 2 (≈ 3.25 µM) | > 128 | 1 (≈ 1.63 µM) | 2 (≈ 3.25 µM) | 0.5 (≈ 0.813 µM) | 16 (≈ 26 µM) | > 128 | –
9 | NC[C@H]1O[C@H](O[C@H]2[C@H](O)[C@@H](OCc3cccc4ccccc34)[C@H](N)C[C@@H]2N)[C@H](N)[C@@H](OCc2cccc3ccccc23)[C@@H]1OCc1cccc2ccccc12 | 8 (≈ 10.8 µM) | 8 (≈ 10.8 µM) | 8 (≈ 10.8 µM) | 2 (≈ 2.69 µM) | 4 (≈ 5.38 µM) | 4 (≈ 5.38 µM) | 16 (≈ 21.5 µM) | 8 (≈ 10.8 µM) | 16 (≈ 21.5 µM) | 2 (≈ 2.69 µM) | – | 2 (≈ 2.69 µM) | 4 (≈ 5.38 µM) | 4 (≈ 5.38 µM) | 1 (≈ 1.35 µM) | 2 (≈ 2.69 µM) | 128 (≈ 172 µM) | 128 (≈ 172 µM) | –
10 | NC[C@H]1O[C@H](O[C@H]2[C@H](O)[C@@H](OCCCCCCc3ccc4ccccc4c3)[C@H](N)C[C@@H]2N)[C@H](N)[C@@H](OCCCCCCc2ccc3ccccc3c2)[C@@H]1O | 128 (≈ 172 µM) | 64 (≈ 86.1 µM) | 32 (≈ 43.1 µM) | 64 (≈ 86.1 µM) | > 128 | > 128 | > 128 | 64 (≈ 86.1 µM) | 128 (≈ 172 µM) | 64 (≈ 86.1 µM) | < 50 | – | > 128 | 128 (≈ 172 µM) | 64 (≈ 86.1 µM) | – | – | – | –
11 | CCCCCCO[C@@H]1[C@@H](N)[C@@H](O[C@H]2[C@H](O)[C@@H](OCCCCCC)[C@H](N)C[C@@H]2N)O[C@H](CN)[C@H]1O | 128 (≈ 261 µM) | > 128 | > 128 | 128 (≈ 261 µM) | 128 (≈ 261 µM) | > 128 | 128 (≈ 261 µM) | > 128 | 128 (≈ 261 µM) | > 128 | – | 128 (≈ 261 µM) | 128 (≈ 261 µM) | > 128 | 128 (≈ 261 µM) | > 128 | > 128 | > 128 | –
